Only some compounds are listed: those with a hit (about 4.8% of all), similar ones and a draw of the others.
Mdm2 MdmX PPI = disrupts the human Mdm2-MdmX interaction; SaOS-2 split-luciferase Mdm2/MdmX complementation, luminescence; 330,000 tested, 3% active; O15151+Q00987; inhibition, % at 8 µM;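 active = inhibition of at least 50% at 8 µM in the primary screen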
Target sequence (O15151 whole entry, looked up): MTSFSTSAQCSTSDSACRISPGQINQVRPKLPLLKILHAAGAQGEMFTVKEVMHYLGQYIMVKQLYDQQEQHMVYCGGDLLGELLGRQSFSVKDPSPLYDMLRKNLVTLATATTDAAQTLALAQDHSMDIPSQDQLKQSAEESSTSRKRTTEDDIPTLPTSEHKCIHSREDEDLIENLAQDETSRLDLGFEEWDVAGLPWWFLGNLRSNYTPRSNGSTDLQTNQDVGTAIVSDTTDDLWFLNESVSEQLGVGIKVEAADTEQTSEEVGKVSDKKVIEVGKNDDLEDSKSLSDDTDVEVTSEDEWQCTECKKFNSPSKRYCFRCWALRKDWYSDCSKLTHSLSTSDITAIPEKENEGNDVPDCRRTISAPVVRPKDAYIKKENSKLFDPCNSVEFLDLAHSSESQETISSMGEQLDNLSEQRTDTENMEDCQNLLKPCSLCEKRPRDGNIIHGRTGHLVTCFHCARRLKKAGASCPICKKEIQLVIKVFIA
Target sequence (Q00987 whole entry, looked up): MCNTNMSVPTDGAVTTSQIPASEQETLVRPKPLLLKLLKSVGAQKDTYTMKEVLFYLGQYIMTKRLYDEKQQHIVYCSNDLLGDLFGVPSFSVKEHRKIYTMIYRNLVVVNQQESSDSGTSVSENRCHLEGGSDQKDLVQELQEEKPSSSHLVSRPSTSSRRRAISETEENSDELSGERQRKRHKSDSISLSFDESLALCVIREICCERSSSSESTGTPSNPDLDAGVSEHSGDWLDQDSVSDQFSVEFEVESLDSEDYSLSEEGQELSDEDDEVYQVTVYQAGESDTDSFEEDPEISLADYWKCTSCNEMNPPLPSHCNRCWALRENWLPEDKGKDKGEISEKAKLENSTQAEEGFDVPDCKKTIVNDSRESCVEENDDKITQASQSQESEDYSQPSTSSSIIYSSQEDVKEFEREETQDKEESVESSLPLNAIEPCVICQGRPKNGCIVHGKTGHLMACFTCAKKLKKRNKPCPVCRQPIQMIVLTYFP
CHOP UPR activ = apoptotic UPR (CHOP) activation; activation, % at 10 µM; CHO-CHOP luciferase reporter, luminescence; percent of tunicamycin response over DMSO baseline; 330,000 tested, 0.34% active;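 active = at 10 µM dose, activation of 40% or more, normalized to positive control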
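Test system: CHO-CHOP cells, stable luciferase reporter of PERK-eIF2a-CHOP signalling | Quantity: 500 CHO-CHOP cells per well | Buffer or medium: F12 plus 10% serum | Compound dosing: 10 µM single point, 0.5% DMSO | Schedule: 6 h compound treatment, 37 °C | Signal: Luciferase luminescence | Control set: Tunicamycin high control, DMSO low control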
XBP1 UPR activ = activators of adaptive arm of unfolded protein response (XBP1) | activation, % at 20 µM | 330,000 tested, 0.33% active | CHO-XBP1 luciferase reporter, IRE1-XBP1 UPR activation, luminescence; percent of tunicamycin response, DMSO as zero;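 active = versus positive control, 20 µM dose yields 30% or more activation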
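incubation = overnight seeding at 37 °C, 6 h compound treatment at 37 °C | assay system = CHO-XBP1 cells stably carrying IRE1-XBP1-driven luciferase reporter | input = 1000 cells per well | detection = luciferase luminescence | dosing = single point, 20 µM final compound, 1% DMSO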
Beta apoptosis = blocks beta cell apoptosis; INS-1E cytokine-induced death, ATP luminescence, 48 h; percent of positive-control rescue, neutral wells zero; protection from apoptosis, % (no concentration beside the values); 300,000 tested, 0.8% active; AID 435005;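 active = Every replicate reaches about 75%, or at least half do and their mean reaches it too, limit read from the data; inconclusive = At least half of replicates reach the limit but their mean does not; inactive = Under half of replicates reach the limit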;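 note: higher means more ATP so stronger rescue from cytokine killing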
SKKanGAS inh = SKKanGAS growth inhibition; inhibition, % at 7.5 µM; S. pyogenes SKKanGAS, kanamycin growth, BacTiter-Glo, 6 h; AID 1662; 300,000 tested, 1.3% active;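 active = mean replicate score, as percent of positive control median, at least 50; inconclusive = mean below 50 but one replicate at or above 50; inactive = mean and every replicate below 50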;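 note: strain carries kanamycin resistance gene driven by streptokinase promoter and grows in 40 µg/ml kanamycin; loss of luminescence reflects streptokinase promoter inhibition or plain growth inhibition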
CSC inhib = cancer stem cell inhibition | cancer stem cell-like cells viability, luminescence | inhibition, % at 7.5 µM | 300,000 tested, 1.1% active | AID 2717; in the data active = inhibition above about 75%; inconclusive = no clear call, values can overlap the other calls; tested in HMLE shEcad cells
Mdm2 MdmX conf = human Mdm2/MdmX binding inhibition, confirmed. inhibition, % at 8 µM. shares compounds with Mdm2 MdmX PPI. luminescent assay. 10,000 tested, 55% active; in the data active = inhibition above about 40%
Full FLuc ctr = full-length luciferase inhibition in Mdm2/MdmX counter-screen | shares compounds with Mdm2 MdmX PPI | SaOS-2 full-length luciferase counterscreen, luminescence | inhibition, % at 8 µM | 6,200 tested, 77% active;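 active = mean inhibition at 8 µM reaching about 37%, which flags the compound as non-specific, limit read from the data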;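 note: p53-null SaOS-2 cells with luciferase driven by a doxycycline-inducible promoter; compound on cells about two nights before reading with doxycycline added after day one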
A number is an active result; - = inactive; ? = inconclusive; . = no result shown.

SMILES	Mdm2 MdmX PPI	CHOP UPR activ	XBP1 UPR activ	Beta apoptosis	SKKanGAS inh	CSC inhib	Mdm2 MdmX conf	Full FLuc ctr
Cc1ccc(-c2sc(-c3ccccc3)nc2CC(=O)Nc2ccccc2F)cc1	52	-	-	141	-	-	-	.
COc1ccc(-c2sc3cc4c(cc3c2-c2ccc(OCCN3CCCCC3)cc2)OCO4)cc1	70.1	-	-	.	.	.	-	.
O=C(N/N=C/c1ccc2c(c1)OCO2)c1sc2cc(Cl)ccc2c1Cl	62.5	-	-	-	-	-	-	50.3
COc1ccc(OC)c(/C=C2\SC(=S)N(Cc3cccnc3)C2=O)c1	72.9	-	-	-	-	-	43.5	49.2
Cc1cc(C(=O)COc2ccccc2C(N)=O)c(C)n1CC1CCCO1 (stereo unspecified)	-	-	-	.	-	.	.	.
O=C(c1ccc(Cl)cc1)N1CCCCC(Sc2nnc(-c3ccc4c(c3)OCO4)o2)C1=O (stereo unspecified)	84	-	-	-	-	-	82	50
O=C(COc1ccccc1)NCC(=O)N1CCCCCC1	-	-	-	-	.	.	.	.
Cc1ccc(Cl)cc1N1CCN(C(=O)C(C)n2ncn3cccc3c2=O)CC1 (stereo unspecified)	-	-	-	-	-	-	.	.
CCOc1cccc2sc(NC(=O)CCS(=O)(=O)c3ccccc3)nc12	70	-	-	-	-	-	66	-
CC(C)(C)OC(=O)NCc1ccc(CNC(=O)c2[nH]cnc2C(=O)N[C@@H](Cc2ccccc2)C(=O)OCc2ccccc2)cc1	-	-	-	-	-	-	.	.
COC(=O)c1cc(NC(=O)c2c(-c3c(Cl)cccc3Cl)noc2C)ccc1N1CCOCC1	-	-	-	-	-	-	.	.
CC(C)(C)C1CCC(CN2C(Nc3ccccc3)=NC[C@@H]2Cc2ccccc2)CC1 (stereo partly specified)	100	-	-	-	.	107	-	47
CC(C)C[C@@]12C(=O)N(c3ccc(Br)cc3)C(=O)N1[C@H](c1ccc(Br)cc1)[C@@H]1C(=O)N(C(C)(C)C)C(=O)[C@@H]12	60	-	-	-	-	-	70	52
CCCN1CCN(C(=O)C2CCN(S(=O)(=O)c3ccc4c(c3)NC(=O)C(C)S4)CC2)CC1 (stereo unspecified)	-	-	-	-	-	-	.	.
CC12CC(c3ccccc3O1)N(C(=O)c1ccco1)C(=S)N2c1ccccc1 (stereo unspecified)	63	-	-	-	-	-	-	.
C=CCC[C@@H](Cc1ccc(F)cc1)C(=O)OC[C@@H](Cc1c[nH]c2ccccc12)NC(=O)[C@@H](CC=C)CC(=O)N(CCO)Cc1ccccc1	93.3	-	-	-	.	?	-	.
Cc1ccccc1C(=O)c1cccn1CC(=O)NCCN1CCN(c2cccc(C)c2C)CC1	79	-	-	-	-	-	48	59
C[C@H](NC(=O)c1[nH]cnc1C(=O)Nc1ccc(Cl)cc1)C(=O)OC(C)(C)C	50.4	-	-	-	-	-	-	.
Cc1cc(C(=O)COC(=O)c2n[nH]c3ccccc23)c(C)n1CC1CCCO1 (stereo unspecified)	-	-	-	-	-	-	.	.
Cc1cc(NC(=O)C2CCCCC2)n(-c2nc3ccccc3[nH]2)n1	57	-	-	-	-	-	43	68
FC(F)(F)c1cnc(-c2cnc(-c3ccncc3)nc2)c(Cl)c1	-	-	-	-	-	.	.	.
CCC(=O)NC(=S)Nc1ccc(NC(=O)c2cc3ccccc3o2)c(OC)c1	54	-	-	-	-	-	-	.
NC(=O)c1ccc(Oc2ccc3c(c2)CCC3)c([N+](=O)[O-])c1	-	-	-	-	-	.	.	.
COc1ccc(-c2csc3nc(C(C)(C)C)oc(=O)c23)cc1OC	-	-	-	-	-	-	.	.
Cc1ccc(NC(=O)c2cc(CC(C)C)nc3ccccc23)cc1	81.9	-	-	-	-	-	83.5	54.8
SMILES	Mdm2 MdmX PPI	CHOP UPR activ	XBP1 UPR activ	Beta apoptosis	SKKanGAS inh	CSC inhib	Mdm2 MdmX conf	Full FLuc ctr
CCCCCCCCn1c(=O)c(C(=O)OC)c(N)c2ccccc21	75	-	-	117	-	-	-	.
CSc1ccc(/C=C/C(=O)OCC(=O)NC2CC2)cc1	-	-	-	-	.	-	.	.
CCCN1C(=O)c2ccccc2NC1c1ccc(Cl)c(Cl)c1 (stereo unspecified)	-	-	-	-	-	-	.	.
COc1ccc(NC(=O)CSc2nc(-c3ccc(C)cc3)cc(C(F)(F)F)c2C#N)cc1	-	-	-	-	-	-	.	.
Cc1ccc([N+](=O)[O-])c(OCCN2CCc3ccccc3C2)c1	-	-	-	.	-	-	.	.
CCN1CCN(Cc2ccc(NC(=O)c3cc(NC(=O)c4cncc(-c5cccs5)c4)cc(OC)c3)cc2C(F)(F)F)CC1	97	-	-	-	-	124	-	58
Cc1ccc(NC(=S)N(CCCN2CCCC2)Cc2cccn2Cc2ccc(Cl)cc2)cc1C	58	-	-	-	-	-	-	.
O=C(COC(=O)Cc1ccccc1F)NC(=O)NC1CCCC1	-	-	-	-	.	-	.	.
Cc1cccc(C)c1N(C(=O)c1ccco1)C(C(=O)NC1CCCC1)c1ccncc1 (stereo unspecified)	-	-	-	-	-	.	.	.
O=C(Nc1ccc(N2CCCCC2)cc1)c1ccccn1	81	-	-	-	-	-	84	-
COc1ccc(NC(=O)COC(=O)C2CCN(S(=O)(=O)c3cccs3)CC2)cc1OC	-	-	-	-	.	-	.	.
COc1ccc2nc(/N=C(\N)NC(=O)C(C)(C)C)nc(C)c2c1	-	-	-	-	-	-	.	.
CC(=O)NC(c1cccc([N+](=O)[O-])c1)c1ccc2cccnc2c1O (stereo unspecified)	77	-	-	97	60	102	81	-
N/C(=N\OC(=O)C12CC3CC(CC(C3)C1)C2)c1ccncc1	84	-	-	.	-	-	-	.
CCOCCCNC(=O)/C(C#N)=C/c1ccc(Cl)c([N+](=O)[O-])c1	73	-	-	-	-	-	-	.
CC12CCC(C)(c3nc4ccccc4nc31)C2(C)C	-	-	-	-	-	-	.	.
NC(=O)c1nsc(C(=O)N(c2ccccc2F)C(C(=O)NCc2ccccc2)c2ccc(O)cc2)c1N (stereo unspecified)	52	-	-	-	-	-	66	77
Cc1ccc(OC(=O)c2oc3ccc(F)cc3c2C)c(C)c1	52	-	-	-	-	-	-	.
O=[N+]([O-])c1cccnc1S(=O)(=O)c1ccccc1	92	-	-	-	-	-	65	58
COc1cccc(C(NC(C)=O)c2ccc3cccnc3c2O)c1 (stereo unspecified)	82	-	-	82	-	-	80	-
